Assay results of several laboratories.
Compare with care: the assays were run in different laboratories.
Target: Cyclin-dependent kinase-like 3 (CDKL3, Homo sapiens, UniProt Q8IVW4)

CCN1CCN(Cc2ccc(C(=O)Nc3ccc(C)c(Oc4ccc5c(c4)CC(=O)N5)c3)cc2C(F)(F)F)CC1  remaining binding (binding, competition with immobilised ligand; 1 µM): 86%
CNCc1ccccc1-c1csc([C@H](C)Nc2nc(C)nc3cc(OC)c(OC)cc23)c1  remaining binding (cell-free assay, competition with immobilised ligand; 1 µM): 97%
O=C(c1ccc(Nc2ncc(Cl)c(-c3cc4ccccc4s3)n2)cc1)N1CCC(N2CCCC2)CC1  remaining binding (binding, competition with immobilised ligand; 1 µM): 47%
CN(CCCC(F)(F)F)c1nccc(-c2cnn3ncccc23)n1  remaining binding (binding; 1 µM): 100%
O=C(NCCCN1CCOCC1)c1ccc(Nc2ncc(Cl)c(-c3ccc(Cl)s3)n2)cc1  remaining binding (binding, competition with immobilised ligand; 1 µM): 86%
CN(C)CC#Cc1ccc(OCCCc2sc(N3CCc4cccc(C(=O)Nc5nc6ccccc6s5)c4C3)nc2C(=O)O)c(F)c1  remaining binding (cell-free assay, competition with immobilised ligand; 1 µM): 100%
O=C(Nc1c[nH]nc1C(=O)NC1CCNCC1)c1cc(F)cc(F)c1  remaining binding (binding, competition with immobilised ligand; 1 µM): 100%
C[C@@H](c1ccc(-n2cnc3c(N)ncnc32)cc1)N1CCc2nn(C)c(Cc3ccccc3)c2C1=O  remaining binding (binding, competition with immobilised ligand; 0.1 µM): 95%
CS(=O)(=O)NCC[C@H](NC(=O)c1cncc2c1cnn2-c1ccc(F)cc1)c1ccnc(S(C)(=O)=O)c1  remaining binding (binding, competition with immobilised ligand; 1 µM): 99%
FC(F)(F)Oc1cccc(-c2cnc3ccc(-c4ccncc4)nn23)c1  remaining binding (cell-free assay, competition with immobilised ligand; 5 µM): 85%
COc1cnc(Nc2cccc(S(N)(=O)=O)c2)nc1N1CCN(c2ccccc2)CC1  remaining binding (binding, competition with immobilised ligand; 1 µM): 100%
CN(c1ccnc(CNc2nc(Nc3ccc4c(c3)CC(=O)N4)ncc2C(F)(F)F)n1)S(C)(=O)=O  remaining binding (cell-free assay, competition with immobilised ligand; 1 µM): 78%
CN(C)c1nccc(-c2cnc3ncccn23)n1  remaining binding (binding; 1 µM): 100%
CC(C)CC(=O)N1CCc2nc(-c3ccc(Br)cc3)nc(N(C)Cc3ccccc3)c2C1  remaining binding (cell-free assay, competition with immobilised ligand; 0.1 µM): 89%
N[C@@H]1CCN(c2nccc(-c3cnn4ncccc34)n2)C1  remaining binding (binding; 1 µM): 80%
Cc1cnc(Nc2ccc(C(=O)N3CCC(N4CCCC4)CC3)cc2)nc1-c1cc2ccccc2s1  remaining binding (binding, competition with immobilised ligand; 1 µM): 89%
Cc1cnn2ncc(-c3ccnc(N(C)C)n3)c2c1  remaining binding (binding; 1 µM): 86%
CC(C)(O)c1cncc(-c2nc3ccc(F)cc3n2C2CC2)c1  remaining binding (cell-free assay, competition with immobilised ligand; 1 µM): 84%
C[C@H]1CCN(c2nccc(-c3cnn4ncccc34)n2)C1  remaining binding (binding; 1 µM): 85%
CNC(=O)[C@@H]1CC[C@@H](n2c(-c3ccc4cnccc4c3)nc3ccc(C(=O)NCc4cccc(C(N)=O)c4)cc32)C1  remaining binding (binding, competition with immobilised ligand; 1 µM): 96%
